The EC50 is the concentration at which the effect is half-maximal. The term CC50 denotes the concentration that lowers cell viability or growth by half.

Results on 3 compounds are retold here after ChEMBL document CHEMBL1649424, “Design, synthesis, and biological activity of novel 5-((arylfuran/1H-pyrrol-2-yl)methylene)-2-thioxo-3-(3-(trifluoromethyl)phenyl)thiazolidin-4-ones as HIV-1 fusion inhibitors targeting gp41” (J Med Chem, 2011).

Data set [1] concerns Human immunodeficiency virus 1. The data set is described as follows: Antiviral activity against HIV1 3B infected in human MT2 cells assessed as inhibition viral p24 antigen production after 4 days by ELISA. In kind it is functional, organism-based. The conditions noted are these: Human immunodeficiency virus 1, 3B, MT2, 96 h. (In an ELISA, binding on a coated surface is turned into a signal by an enzyme label.)

Data set [2] concerns Human immunodeficiency virus 1. In words: Antiviral activity against HIV1 isolate 92US657 infected in human MT2 cells assessed as inhibition viral p24 antigen production after 4 days by ELISA. In kind it is functional, organism-based. The conditions noted are these: Human immunodeficiency virus 1, isolate 92US657, MT2, 96 h.
Data set [3] in a line: Cytotoxicity against human MT2 cells after 4 days by XTT assay. In kind it is cell-based. The gist of the method:
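Cells (5 × 10⁵/mL) mixed with equal volume of compound at graded concentrations and held 4 days at 37 °C. XTT (1 mg/mL) containing 0.02 μM phenazine methosulphate added, then 4 h at 37 °C. Absorbance read at 450 nm. CC₅₀ by CalcuSyn.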

The nature of data set [4]: Selectivity index, ratio of CC50 for human MT2 cells to EC50 for HIV1 3B infected in human MT2 cells. The format is toxicity, cell-based. The conditions noted are these: MT2 cells (CC50) and HIV1 3B infected MT2 cells (EC50). The method, boiled down: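 Selectivity index taken as MT-2 CC₅₀ (XTT, 4 days) divided by EC₅₀ against HIV-1 IIIB infection (p24 ELISA).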

SMILES strings stand for the structures.

`O=C(O)c1cccc(-c2ccc(/C=C3\SC(=S)N(CCc4ccccc4)C3=O)o2)c1Cl`: the EC50 in data set [1] came to 74 nM; in data set [2], 521 nM. Also, in data set [3], it took 30400 nM to reach half-maximal cytotoxicity (CC50 at 96 h). In addition, the selectivity ratio in data set [4] was 411.
For the compound `O=C(O)c1cccc(-c2ccc(/C=C3\SC(=S)N(CCc4ccccc4)C3=O)o2)c1O`, the EC50 in data set [1] stood at 61 nM; in data set [2] it was 477 nM. For the same compound, half-maximal cytotoxicity in data set [3] (CC50 at 96 h) was put at 16400 nM. The selectivity ratio in data set [4] stood at 269.
The corresponding values for `O=C(O)c1cccc(-c2ccc(/C=C3\SC(=S)N(CCc4ccccc4)C3=O)o2)c1F` are 145 nM, 1080 nM, 28100 nM and 194.
